Measured values reported in ChEMBL document CHEMBL4152363, “Andrographolide derivative as STAT3 inhibitor that protects acute liver damage in mice” (Bioorg Med Chem, 2018).
Activity calls are given as the source filed them. The rule behind the calls is not given here.

Columns and labels:
[1] = target: T1, Signal transducer and activator of transcription 3 (Homo sapiens, UniProt P40763); assay: Inhibition of IL-6 stimulated STAT3 activation in human AD293 cells incubated with IL-6 for 16 hrs followed by compound addition measured after 6 hrs by luciferase reporter gene assay; assay type: cell-based
In short: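 AD-293 cells stimulated with 2.5 μg/mL IL-6; compound treatment 6 h; luciferase activity read from cell extracts; EC50 derived.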

[2] = target: T1, Signal transducer and activator of transcription 3; assay: Inhibition of […] activation in human AD293 cells incubated […] for 16 hrs followed by compound addition measured after 4 hrs by luciferase reporter gene assay; assay type: cell-based
[3] = target: T1, Signal transducer and activator of transcription 3; assay: Inhibition of […] activation in human HeLa cells incubated […] for 16 hrs followed by compound addition measured after 4 hrs by luciferase reporter gene assay; assay type: cell-based
In short: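 NF-κB pathway in AD-293 or HeLa cells stimulated with 50 ng/mL TNF-α; compound treatment 4 h; luciferase activity read from cell extracts; EC50 derived.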

[4] = target: T1, Signal transducer and activator of transcription 3; assay: Inhibition of IFNgamma-stimulated GFP/FLAG-tagged STAT3 dimerization in human AD293 cells at 10 uM incubated for 6 hrs by Western blot analysis; assay type: cell-based
In short: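 AD-293 cells co-transfected 48 h with GFP- and FLAG-tagged STAT3 plasmids, then IFN-γ with or without compound for 6 h; 100 μg lysate (RIPA) immunoprecipitated with anti-FLAG and protein G beads; blots probed for GFP and FLAG, chemiluminescent detection.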

[5] = target: T1, Signal transducer and activator of transcription 3; assay: Inhibition of DNA binding activity of STAT3 in human AD293 cells up to 40 uM; assay type: cell-based
In short: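 STAT3 DNA binding measured with TransAM STAT family ELISA kit per manufacturer; competition control with threefold free oligo; mean ± SD of three separate experiments.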

[6] = tested on: Mus musculus; assay: Toxicity in Balb/c mouse assessed as change in body weight at 30 mg/kg, po qd for 7 days; assay type: organism-based; conditions: in vivo, 168 h
In short: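 Male BalB/C mice (20–25 g, 6–8 weeks, 1-week acclimation) dosed orally 30 mg/kg once daily 7 days, then subcutaneous CCl4 (40% in olive oil, 10 ml/kg); body weight tracked during treatment; S.E.M.; two independent experiments, n=5.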

[7] = tested on: Mus musculus; assay: Antifibrotic activity in CCL4-induced acute liver damage Balb/c mouse model assessed as decrease in alpha-SMA expression in areas surrounding blood vessels at 30 mg/kg, po qd for 7 days measured after 16 hrs post CCL4 challenge by masson trichome staining based assay; assay type: functional, organism-based; conditions: in the assay text read “immunohistochemistry” for “masson trichome staining based assay”
In short: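 Liver sections from mice dosed orally 30 mg/kg daily 7 days then sc CCl4, killed 16 h after; H2O2 block, goat serum/BSA/gelatin blocking 1 h RT, primary antibody (α-SMA, Ki67, PCNA or STAT3) 4 °C overnight, HRP secondary, DAB, hematoxylin counterstain; >30 fields at 400× quantified; n=5.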

[8] = tested on: Mus musculus; assay: Reduction in MMP10 mRNA expression level in CCL4-induced acute liver damage in Balb/c mouse at 30 mg/kg, po qd for 7 days measured after 16 hrs post CCL4 challenge by qRT-PCR method; assay type: functional, organism-based
In short: (§1)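 Mice given 30 mg/kg orally once daily 7 days before sc CCl4 (40% in olive oil, 10 ml/kg); livers harvested 16 h later, PBS-washed, stored at −70 °C for RNA extraction and transcript quantification; n=5, two independent experiments.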

[9] = tested on: Mus musculus; assay: Reduction in MMP13 mRNA expression level in CCL4-induced acute liver damage in Balb/c mouse at 30 mg/kg, po qd for 7 days measured after 16 hrs post CCL4 challenge by qRT-PCR method; assay type: functional, organism-based; in short: as §1
[10] = tested on: Mus musculus; assay: Reduction in MMP9 mRNA expression level in CCL4-induced acute liver damage in Balb/c mouse at 30 mg/kg, po qd for 7 days measured after 16 hrs post CCL4 challenge by qRT-PCR method; assay type: functional, organism-based; in short: as §1
[11] = tested on: Mus musculus; assay: Reduction in Col1a1 mRNA expression level in CCL4-induced acute liver damage in Balb/c mouse at 30 mg/kg, po qd for 7 days measured after 16 hrs post CCL4 challenge by qRT-PCR method; assay type: functional, organism-based; in short: as §1
[12] = tested on: Mus musculus; assay: Reduction in serum ALT level in CCL4-induced acute liver damage in Balb/c mouse at 30 mg/kg, po qd for 7 days measured after 16 hrs post CCL4 challenge […]; assay type: functional, organism-based
[13] = tested on: Mus musculus; assay: Antiinflammatory activity in CCL4-induced acute liver damage Balb/c mouse model assessed as decrease in serum MCP-1 levels at 30 mg/kg, po qd for 7 days measured after 16 hrs post CCL4 challenge; assay type: functional, organism-based
In short: (§2)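 BalB/C males dosed orally 30 mg/kg daily for 7 days, then sc CCl4 (40% in olive oil, 10 ml/kg); serum collected 16 h post-CCl4 after CO2 anaesthesia, stored at −70 °C until IL-6, MCP-1 or TGF-β analysis; n=5.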

[14] = tested on: Mus musculus; assay: Antiinflammatory activity in CCL4-induced acute liver damage Balb/c mouse model assessed as decrease in serum TGF-beta levels at 30 mg/kg, po qd for 7 days measured after 16 hrs post CCL4 challenge; assay type: functional, organism-based; in short: as §2
[15] = tested on: Mus musculus; assay: Reduction in SMAD3 mRNA expression level in liver of CCL4-induced acute liver damage in Balb/c mouse at 30 mg/kg, po qd for 7 days measured after 16 hrs post CCL4 challenge by qRT-PCR method; assay type: functional, organism-based; in short: as §1
[16] = target: T1, Signal transducer and activator of transcription 3; assay: Inhibition of STAT3 in human AD293 cells assessed as decrease in TGFbeta-stimulated SMAD2/3 activation up to 10 uM incubated for 16 hrs by luciferase reporter gene assay relative to control; assay type: cell-based
In short: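 AD-293 cells carrying SMAD2/3 promoter in pGL4.20 luciferase vector, stimulated with TGF-β 100 ng/ml for 16 h with compound up to 10 µM; luciferase activity measured in cell extracts.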

T1 sequence (P40763 whole entry): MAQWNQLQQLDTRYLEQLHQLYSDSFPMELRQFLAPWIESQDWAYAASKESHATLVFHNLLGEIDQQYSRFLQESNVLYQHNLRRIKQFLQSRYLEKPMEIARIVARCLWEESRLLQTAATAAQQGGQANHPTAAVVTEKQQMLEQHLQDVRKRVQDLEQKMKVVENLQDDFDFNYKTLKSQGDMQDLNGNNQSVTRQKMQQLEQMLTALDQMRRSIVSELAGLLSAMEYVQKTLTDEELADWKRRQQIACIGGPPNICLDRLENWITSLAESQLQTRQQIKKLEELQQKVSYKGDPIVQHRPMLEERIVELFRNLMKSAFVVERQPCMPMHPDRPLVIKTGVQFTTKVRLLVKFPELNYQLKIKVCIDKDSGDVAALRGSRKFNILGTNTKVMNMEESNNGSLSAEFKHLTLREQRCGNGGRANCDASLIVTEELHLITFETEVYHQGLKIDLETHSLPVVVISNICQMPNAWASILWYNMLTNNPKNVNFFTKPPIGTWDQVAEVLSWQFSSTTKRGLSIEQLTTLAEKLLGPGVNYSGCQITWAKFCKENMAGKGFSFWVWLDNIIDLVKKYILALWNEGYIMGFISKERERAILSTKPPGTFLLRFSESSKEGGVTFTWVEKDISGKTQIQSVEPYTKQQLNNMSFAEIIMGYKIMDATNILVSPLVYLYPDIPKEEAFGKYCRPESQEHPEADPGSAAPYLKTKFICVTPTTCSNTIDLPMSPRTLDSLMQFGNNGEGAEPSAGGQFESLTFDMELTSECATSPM

EC50 [1]: 3.95 µM
EC50 [2]: > 10 µM
EC50 [3]: > 10 µM
inhibition [4]: Active
inhibition [5]: inactive
inhibition [16]: < 50%
SMILES: CC(C)(C)[Si](C)(C)O[C@@H]1COC(=O)/C1=C/C[C@@H]1[C@]2(CC[C@H]3[C@@]1(C)CCC(=O)[C@@]3(C)CO)CO2
Activity [6]: Non-Toxic
Activity [7]: Active
Activity [8]: Active
Activity [9]: Active
Activity [10]: inactive
Activity [11]: inactive
Activity [12]: inactive
Activity [13]: Active
Activity [14]: Active
Activity [15]: inactive
